According to paper PMC5436510 (Theranostics, 2017):
Square brackets hold non-standard residues; d marks the D form. Peptide text beside a SMILES is read from it.

What was measured:
U87MG-tumor-bearing mice = assay: In vivo antitumor study of peptide-Dox conjugates; design: species or system nude mice
Outline: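 Female nude mice aged 6–7 weeks were inoculated s.c. in the axillary fossa with 1×10^7 U87MG cells. On day 7 they were split into five groups of 10. Saline, free Dox or peptide-Dox conjugates were given i.v. via the tail vein every other day for 7 doses, each equal to 5 mg/kg Dox. Body weight and caliper tumor volume, V = π/6·length·width², were recorded, along with survival.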

[1] = system: U87MG, MDA-MB-231, HepG2 and L02 cells; assay: Transwell cell migration assay; format: cell-based, Human; conditions: peptides 40μM for 24 h, transwell 12 hours
Outline: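 Cells at 60–70% confluence in 6-well plates were exposed to peptides (40 μM) for 24 h. They were then detached and 5×10^5 cells placed in transwell upper chambers, in triplicate, over DMEM + 10% FBS. After 12 h, unmigrated cells were swabbed off. Membranes were fixed in methanol and stained with 0.1% crystal violet, 30 min each. The dye was eluted with 33% acetic acid and read at OD570. % migration = treated/control OD570 × 100.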

αvβ3 integrin = αvβ3 integrin (Homo sapiens, UniProt P05106+P06756); assay: MicroScale Thermophoresis; format: binding
U87MG cells = U87MG cells (Homo sapiens, UniProt P05106+P06756); assay: Confocal cellular uptake of peptide-RhB conjugates; format: cell-based; conditions: confocal imaging, incubation up to 4 h
Outline: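 Cells were seeded on confocal dishes at 3×10^5 per well and left 24 h to attach. Cells were washed three times with PBS (pH 7.4), imaged by laser confocal microscopy, and uptake at 2 h was quantified as mean fluorescence intensity.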

[2] = system: p-FAK, p-PI3K, p-Ras in U87MG cells; assay: Western blot of αvβ3 downstream signalling; format: cell-based, Human; conditions: 64μg /mL for 48 h

Sequence of αvβ3 integrin (P06756 31-889): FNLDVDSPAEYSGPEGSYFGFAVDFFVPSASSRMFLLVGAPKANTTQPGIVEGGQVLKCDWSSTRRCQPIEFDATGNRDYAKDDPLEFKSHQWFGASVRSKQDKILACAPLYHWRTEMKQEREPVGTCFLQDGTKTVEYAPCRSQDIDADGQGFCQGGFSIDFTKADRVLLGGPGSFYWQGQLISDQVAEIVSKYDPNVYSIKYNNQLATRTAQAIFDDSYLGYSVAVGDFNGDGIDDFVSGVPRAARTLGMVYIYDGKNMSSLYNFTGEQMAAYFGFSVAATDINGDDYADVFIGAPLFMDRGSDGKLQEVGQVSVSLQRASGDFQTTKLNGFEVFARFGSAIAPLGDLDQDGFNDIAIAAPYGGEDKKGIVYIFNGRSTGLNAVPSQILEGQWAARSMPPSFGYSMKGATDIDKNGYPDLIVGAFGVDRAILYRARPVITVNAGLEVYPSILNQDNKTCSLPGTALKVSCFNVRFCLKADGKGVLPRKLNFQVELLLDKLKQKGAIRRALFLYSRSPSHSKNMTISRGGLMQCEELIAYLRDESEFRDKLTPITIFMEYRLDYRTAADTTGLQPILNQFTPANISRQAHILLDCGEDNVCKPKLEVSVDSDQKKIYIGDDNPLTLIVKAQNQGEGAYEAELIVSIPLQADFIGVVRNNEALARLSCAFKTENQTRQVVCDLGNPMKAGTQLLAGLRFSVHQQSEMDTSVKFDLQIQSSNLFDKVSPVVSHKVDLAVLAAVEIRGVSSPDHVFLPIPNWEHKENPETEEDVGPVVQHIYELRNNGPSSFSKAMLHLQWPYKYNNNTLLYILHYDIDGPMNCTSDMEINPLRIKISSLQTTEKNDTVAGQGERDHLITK
Sequence of αvβ3 integrin (P06756 891-1048): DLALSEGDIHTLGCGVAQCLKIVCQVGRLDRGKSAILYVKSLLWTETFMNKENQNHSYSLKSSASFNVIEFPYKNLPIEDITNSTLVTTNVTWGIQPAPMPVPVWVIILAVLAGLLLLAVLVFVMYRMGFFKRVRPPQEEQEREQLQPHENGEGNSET
Sequence of αvβ3 integrin (P05106 27-788): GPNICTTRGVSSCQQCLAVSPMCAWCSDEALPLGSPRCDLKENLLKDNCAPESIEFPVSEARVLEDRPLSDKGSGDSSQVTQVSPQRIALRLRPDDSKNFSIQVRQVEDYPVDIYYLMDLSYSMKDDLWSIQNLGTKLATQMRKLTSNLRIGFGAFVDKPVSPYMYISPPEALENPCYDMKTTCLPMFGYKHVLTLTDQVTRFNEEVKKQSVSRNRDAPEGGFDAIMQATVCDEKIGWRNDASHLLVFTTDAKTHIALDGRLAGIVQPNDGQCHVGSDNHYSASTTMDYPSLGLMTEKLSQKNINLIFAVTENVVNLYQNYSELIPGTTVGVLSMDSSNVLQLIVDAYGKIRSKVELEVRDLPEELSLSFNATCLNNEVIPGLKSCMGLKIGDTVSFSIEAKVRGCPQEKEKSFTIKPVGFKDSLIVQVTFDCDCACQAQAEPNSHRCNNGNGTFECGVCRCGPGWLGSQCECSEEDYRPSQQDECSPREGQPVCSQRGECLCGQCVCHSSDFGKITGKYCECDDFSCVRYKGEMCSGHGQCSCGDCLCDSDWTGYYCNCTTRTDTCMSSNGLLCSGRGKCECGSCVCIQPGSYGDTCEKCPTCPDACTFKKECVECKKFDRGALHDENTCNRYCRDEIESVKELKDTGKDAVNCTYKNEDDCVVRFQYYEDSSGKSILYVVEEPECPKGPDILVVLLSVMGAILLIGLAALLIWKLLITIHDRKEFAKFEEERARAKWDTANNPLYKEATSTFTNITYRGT
Sequence of U87MG cells (P06756 31-1048): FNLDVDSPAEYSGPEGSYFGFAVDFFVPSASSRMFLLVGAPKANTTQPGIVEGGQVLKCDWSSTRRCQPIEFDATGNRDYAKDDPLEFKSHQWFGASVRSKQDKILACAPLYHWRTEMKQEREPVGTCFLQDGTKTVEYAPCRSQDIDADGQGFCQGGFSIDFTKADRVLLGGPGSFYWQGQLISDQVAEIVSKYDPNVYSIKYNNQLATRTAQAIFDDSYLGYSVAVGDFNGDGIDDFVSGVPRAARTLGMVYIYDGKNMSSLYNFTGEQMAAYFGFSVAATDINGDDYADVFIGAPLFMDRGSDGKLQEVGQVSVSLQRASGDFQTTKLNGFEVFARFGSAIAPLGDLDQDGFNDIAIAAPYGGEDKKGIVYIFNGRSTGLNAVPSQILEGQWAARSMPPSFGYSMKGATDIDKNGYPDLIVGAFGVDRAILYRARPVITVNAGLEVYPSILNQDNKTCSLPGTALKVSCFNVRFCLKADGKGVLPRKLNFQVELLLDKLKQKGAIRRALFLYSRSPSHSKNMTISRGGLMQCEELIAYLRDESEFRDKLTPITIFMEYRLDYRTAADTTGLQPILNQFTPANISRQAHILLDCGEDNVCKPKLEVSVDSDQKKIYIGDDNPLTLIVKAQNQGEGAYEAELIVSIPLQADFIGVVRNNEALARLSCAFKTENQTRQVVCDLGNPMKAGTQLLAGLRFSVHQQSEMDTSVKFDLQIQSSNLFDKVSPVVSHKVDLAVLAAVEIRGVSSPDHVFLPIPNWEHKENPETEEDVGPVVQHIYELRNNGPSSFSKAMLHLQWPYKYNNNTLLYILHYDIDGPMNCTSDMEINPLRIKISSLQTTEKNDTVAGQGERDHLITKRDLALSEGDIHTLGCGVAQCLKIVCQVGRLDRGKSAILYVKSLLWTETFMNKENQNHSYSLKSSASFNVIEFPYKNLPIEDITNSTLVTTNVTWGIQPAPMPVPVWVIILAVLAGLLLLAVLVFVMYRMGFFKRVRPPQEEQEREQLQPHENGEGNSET
Sequence of U87MG cells (P05106 27-788): as the sequence (P05106 27-788) above

Structure (SMILES): COc1cccc2c1C(=O)c1c(O)c3c(c(O)c1C2=O)C[C@@](O)(C(=O)CO)C[C@@H]3O[C@H]1C[C@H](N)[C@H](O)[C@H](C)O1 [Dox, doxorubicin]
- survival rate (in words) (U87MG-tumor-bearing mice; 15-day treatment): lowest survival rate
- body weight (U87MG-tumor-bearing mice; 15-day treatment, dose 5mg/kg of Dox): continual decrease in body weight
- histopathology (H&E) toxicity in organs (U87MG-tumor-bearing mice; after the 15-day treatment): obvious cardiotoxicity and hepatotoxicity

Structure (SMILES): CC(=O)O[C@H]1C(=O)[C@@]2(C)[C@H]([C@H](OC(=O)c3ccccc3)[C@]3(O)C[C@H](OC(=O)[C@H](O)[C@@H](NC(=O)c4ccccc4)c4ccccc4)C(C)=C1C3(C)C)[C@]1(OC(C)=O)CO[C@@H]1C[C@@H]2O [PTX]
- cell migration compared with the controls [1]: strong inhibition on cell migration

Structure (SMILES): CSCC[C@H](NC(=O)[C@H](CC(N)=O)NC(=O)[C@@H](CCCNC(=N)N)NC(=O)[C@H](Cc1c[nH]c2ccccc12)NC(=O)[C@@H](N)CCCNC(=N)N)C(=O)O [RWrNM] (H-RW[dR]NM-OH)
- Kd (αvβ3 integrin): 8.61 ± 1.35 nM

Structure (SMILES): N=C(N)NCCC[C@H](N)C(=O)N[C@@H](Cc1c[nH]c2ccccc12)C(=O)N[C@H](CCCNC(=N)N)C(=O)O [RWr] (H-Arg-Trp-[dR]-OH)
- Kd (αvβ3 integrin): 33.6 ± 4.56 nM

Structure (SMILES): CCN(CC)c1ccc2c(-c3ccccc3C(=O)O)c3ccc(=[N+](CC)CC)cc-3oc2c1 [RhB, Rhodamine B]
- cellular uptake (RhB fluorescence) (U87MG cells): no fluorescence was observed

Structure (SMILES): CCN(CC)CCNC(=O)c1c(C)[nH]c(/C=C2\C(=O)Nc3ccc(F)cc32)c1C [Sunitinib]
- cell migration compared with the controls [1]: strong inhibition on cell migration

Structure (SMILES): N=C(N)NCCC[C@@H]1NC(=O)[C@H](CCCCN)NC(=O)[C@@H](Cc2ccc(O)cc2)NC(=O)[C@H](CC(=O)O)NC(=O)CNC1=O [c(RGDyK)]
- cell migration compared with the controls [1]: obvious decrease in cell migration
- levels of phosphorylated signalling proteins [2]: decreased the levels of p-FAK, p-PI3K, and p-Ras proteins
